Assay results reported in ChEMBL document CHEMBL1122413, “Chloralanyl and propargylglycyl dipeptides. Suicide substrate containing antibacterials” (1983).
Converted amounts (≈) assume the structure as drawn. Where a SMILES comes first, the peptide text is derived from it. [ ]: non-standard residue; d: D form. Pra = C#CC[CH](N)C(=O)O

Experiments:
[1] = test system: Escherichia coli; assay: Minimum inhibitory concentration against Escherichia coli; type: functional
How it was run: (§1)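 Agar dilution on defined peptide susceptibility medium with peptide in serial twofold dilutions. Strains subcultured on blood or chocolate agar. Inoculum from overnight culture in liquid peptide medium, diluted to approx 1×10^7 cfu/mL, applied by Steers replicator. Plates incubated overnight at 37 °C. MIC taken as lowest concentration permitting fewer than ten colonies at 16–18 h.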

[2] = test system: Klebsiella aerogenes; assay: Minimum inhibitory concentration against Enterobacter aerogenes; type: functional; how it was run: as §1
[3] = test system: Enterobacter cloacae; assay: Minimum inhibitory concentration against Enterobacter cloacae; type: functional; how it was run: as §1
[4] = test system: Haemophilus influenzae; assay: Minimum inhibitory concentration against Hemophilus influenzae; type: functional
How it was run: (§2)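 Agar dilution on defined peptide susceptibility medium with hemin (25 μg/mL), NAD (25 μg/mL) and Isovitalex (1%) added, peptide in serial twofold dilutions. Colonies from overnight chocolate or blood agar resuspended in liquid peptide medium to 10⁸ cfu/mL, applied by Steers replicator. Incubation overnight at 37 °C under 7% CO₂. MIC: lowest concentration giving fewer than ten colonies at 16–18 h.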

[5] = test system: Klebsiella pneumoniae; assay: Minimum inhibitory concentration against Klebsiella pneumoniae; type: functional; how it was run: as §1
[6] = test system: Morganella morganii; assay: Minimum inhibitory concentration against Morganella morganii; type: functional; how it was run: as §1
[7] = test system: Pseudomonas aeruginosa; assay: Minimum inhibitory concentration against Pseudomonas aeruginosa; type: functional; how it was run: as §1
[8] = test system: Proteus mirabilis; assay: Minimum inhibitory concentration against Proteus mirabilis; type: functional; how it was run: as §1
[9] = test system: Salmonella typhimurium; assay: Minimum inhibitory concentration against Salmonella Typhimurium; type: functional, Salmonella enterica subsp. enterica serovar Typhimurium; conditions: Salmonella enterica; how it was run: as §1
[10] = test system: Serratia marcescens; assay: Minimum inhibitory concentration against Serratia marcescens; type: functional; how it was run: as §1
[11] = test system: Shigella flexneri; assay: Minimum inhibitory concentration against Shigella flexneri; type: functional; how it was run: as §1
[12] = test system: Staphylococcus epidermidis; assay: Minimum inhibitory concentration against Staphylococcus epidermidis; type: functional; how it was run: as §1
[13] = test system: Streptococcus agalactiae; assay: Minimum inhibitory concentration against Streptococcus agalactiae; type: functional; how it was run: as §2
[14] = test system: Staphylococcus aureus; assay: Minimum inhibitory concentration against Staphylococcus aureus; type: functional; how it was run: as §1
[15] = test system: Enterococcus faecalis; assay: Minimum inhibitory concentration against Streptococcus faecalis; type: functional; how it was run: as §1
[16] = test system: Streptococcus pyogenes; assay: Minimum inhibitory concentration against Streptococcus pyogenes; type: functional; how it was run: as §2

Structure (SMILES)	MIC [1] [µg/mL]	MIC [2] [µg/mL]	MIC [3] [µg/mL]	MIC [4] [µg/mL]	MIC [5] [µg/mL]	MIC [6] [µg/mL]	MIC [7] [µg/mL]	MIC [8] [µg/mL]	MIC [9] [µg/mL]	MIC [10] [µg/mL]	MIC [11] [µg/mL]	MIC [12] [µg/mL]	MIC [13] [µg/mL]	MIC [14] [µg/mL]	MIC [15] [µg/mL]	MIC [16] [µg/mL]
N[C@@H](CCl)C(=O)O	> 100	> 100	> 100	> 100	> 100	> 100	> 100	> 100	> 100	> 100	> 100	25 (≈ 202 µM)	3.12 (≈ 25.3 µM)	3.12 (≈ 25.3 µM)	> 100	3.12 (≈ 25.3 µM)
C#CCC(NC(=O)[C@H](C)N)C(=O)O.O=C(O)C(F)(F)F (stereo not given in full)	> 100	> 100	> 100	> 100	> 100	> 100	> 100	> 100	> 100	> 100	> 100	3.12	50	> 100	> 100	> 100
C[C@H](NC(=O)[C@@H](N)CCl)C(=O)O.O=C(O)C(F)(F)F	> 100	> 100	> 100	> 100	> 100	> 100	> 100	> 100	> 100	> 100	> 100	0.025	0.39	0.05	> 100	> 100
C[C@@H](N)C(=O)N[C@H](C)C(=O)O.O=C(O)C(F)(F)F	> 100	> 100	> 100	> 100	> 100	> 100	> 100	> 100	> 100	> 100	> 100	> 100	> 100	> 100	> 100	> 100
C#CC[C@H](N)C(=O)O	> 100	> 100	> 100	> 100	> 100	> 100	> 100	> 100	> 100	> 100	> 100	> 100	> 100	> 100	> 100	> 100
C[C@H](N)C(=O)N[C@@H](CCl)C(=O)O.O=C(O)C(F)(F)F	> 100	> 100	> 100	> 100	> 100	> 100	> 100	> 100	> 100	> 100	> 100	0.0125	0.2	0.0125	> 100	> 100
CCC[C@H](N)C(=O)N[C@@H](CCl)C(=O)O.O=C(O)C(F)(F)F	1.56	> 100	6.25	0.78	> 100	50	> 100	12.5	> 100	> 100	> 100	0.025	0.2	0.025	0.39	> 100
C#CC[C@H](NC(=O)[C@@H](N)CCl)C(=O)O.O=C(O)C(F)(F)F	3.12	25	25	1.56	> 100	> 100	> 100	> 100	> 100	> 100	3.12	0.05	0.39	0.1	3.12	25
C#CCC(NC(=O)[C@H](N)CCl)C(=O)O.O=C(O)C(F)(F)F (stereo not given in full)	> 100	> 100	> 100	> 100	> 100	> 100	> 100	> 100	> 100	> 100	> 100	> 100	> 100	> 100	> 100	> 100
C[C@H](N)C(=O)N[C@H](CCl)C(=O)O.O=C(O)C(F)(F)F	> 100	> 100	> 100	> 100	> 100	> 100	> 100	> 100	> 100	> 100	> 100	> 100	> 100	> 100	> 100	> 100
C#CC[C@@H](NC(=O)[C@H](N)CCl)C(=O)O.O=C(O)C(F)(F)F	> 100	> 100	> 100	> 100	> 100	> 100	> 100	> 100	> 100	> 100	> 100	> 100	> 100	> 100	> 100	> 100
C#CCC(N)C(=O)NC(CC#C)C(=O)O.O=C(O)C(F)(F)F (stereo not given) (H-[Pra]-[Pra]-OH; configuration not given here)	> 100	> 100	> 100	> 100	> 100	> 100	> 100	> 100	> 100	> 100	> 100	3.12	6.25	12.5	> 100	> 100
C[C@@H](N)C(=O)N[C@H](CCl)C(=O)O.O=C(O)C(F)(F)F	> 100	> 100	> 100	> 100	> 100	> 100	> 100	> 100	> 100	> 100	> 100	> 100	> 100	> 100	> 100	> 100
N[C@H](CCl)C(=O)O	6.25 (≈ 50.6 µM)	12.5 (≈ 101 µM)	100 (≈ 809 µM)	6.25 (≈ 50.6 µM)	100 (≈ 809 µM)	> 100	> 100	> 100	100 (≈ 809 µM)	25 (≈ 202 µM)	50 (≈ 405 µM)	25 (≈ 202 µM)	12.5 (≈ 101 µM)	12.5 (≈ 101 µM)	50 (≈ 405 µM)	12.5 (≈ 101 µM)
C#CC[C@H](N)C(=O)N[C@@H](C)C(=O)O.O=C(O)C(F)(F)F	> 100	> 100	> 100	> 100	> 100	> 100	> 100	> 100	> 100	> 100	> 100	1.56	> 100	> 100	> 100	> 100
N[C@@H](CCl)C(=O)N[C@@H](CCl)C(=O)O.O=C(O)C(F)(F)F	1.56	25	12.5	1.56	> 100	50	> 100	50	> 100	> 100	12.5	0.05	0.39	0.05	3.12	1.56
C#CC[C@H](NC(=O)[C@H](C)N)C(=O)O.O=C(O)C(F)(F)F	> 100	> 100	> 100	> 100	> 100	> 100	> 100	> 100	> 100	> 100	> 100	1.56	100	> 100	100	> 100
C#CC[C@H](NC(=O)[C@@H](N)CC#C)C(=O)O.O=C(O)C(F)(F)F (H-[Pra]-[Pra]-OH)	25	> 100	50	> 100	> 100	> 100	> 100	> 100	> 100	> 100	12.5	0.78	3.12	3.12	> 100	> 100
CSCC[C@H](N)C(=O)N[C@@H](CCl)C(=O)O.O=C(O)C(F)(F)F	1.56	6.25	6.25	0.78	> 100	50	> 100	100	> 100	50	> 100	0.025	0.2	0.025	0.39	> 100
C#CC[C@@H](NC(=O)[C@H](C)N)C(=O)O.O=C(O)C(F)(F)F	> 100	> 100	> 100	> 100	> 100	> 100	> 100	> 100	> 100	> 100	> 100	> 100	> 100	> 100	> 100	> 100
